The text below walks through data of ChEMBL document CHEMBL4138310 (J Med Chem, 2018).

The subject of data set [1] is Human immunodeficiency virus 1. Nature of the data set: Antiviral activity against wild-type HIV1 pNL4-3 infected in CMVdeltaR8.91 transfected 293T cells after 48 hrs by lentiviral vector-based luciferase reporter gene assay. It counts as functional, organism-based. The conditions noted are these: Human immunodeficiency virus 1, pNL4-3, HEK-293T. The essentials:
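pNL4-3-based luciferase reporter lentiviral vector made by transfecting 293T cells with pCMV-ΔR8.91 (wild-type or V32I/L33F/I54M/V82I or V32I/L33F/I54M/I84V protease) plus luciferase transfer and envelope plasmids, with or without inhibitor. After 48 h, fresh 293T cells infected with vector. IC50 for suppression of luciferase transduction taken from dose-response curve.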

The target in data set [2] is Protease (Human immunodeficiency virus 1) (UniProt Q9YQ12). Put plainly: Inhibition of recombinant HIV1 protease at 1 nM using H-Lys-Ala-Arg-Val-Tyr-Phe(p-NO2)-Glu-Ala-Nle-NH2 as substrate preincubated for 5 mins followed by substrate addition measured after 3 hrs by fluorescence-based assay. In a few lines: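 Recombinant HIV-1 protease (40 ng/mL stock in pH 5.0 acetate/EDTA/NaCl/2-mercaptoethanol/NP-40/glycerol) mixed with inhibitor (10 nM solution in DMSO) in 200 mM MES-NaOH pH 5.5 with 2 mM DTT, 2 mM EDTA and 1 M NaCl. Preincubated 5 min at 37 °C, then 1.0 mM substrate solution added and incubated 3 h at 37 °C. Stopped with 1 N HCl. The Lys-Ala-Arg-Val-Tyr-OH product was quantified by RP-HPLC with fluorescence (Ex 275, Em 305 nm). Single determination.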

Data set [3] concerns Human immunodeficiency virus 1. Nature of the data set: Antiviral activity against wild-type HIV1 pNL4-3 infected in human MT4 cells assessed as inhibition of virus-induced cytopathic effect after 5 days in absence of human serum by MTT assay. It counts as functional, organism-based. The conditions noted are these: Human immunodeficiency virus 1, pNL4-3, MT4, 120 h. In a few lines: (§1)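 MT-4 cells inoculated with HIV-1 pNL4-3, then given an equal volume of compound at several concentrations in 1% DMSO solution with 10% FBS. Incubated 5 days at 37 °C in CO2, in triplicate. MTT read by optical density, percent reduction of cytopathic effect calculated, and EC50 fitted to the median-effect equation. Values averaged over n = 3; the 50% human serum condition was run alongside.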

Data set [4] has as its system Human immunodeficiency virus 1. Nature of the data set: Antiviral activity against wild-type HIV1 pNL4-3 infected in human MT4 cells assessed as inhibition of virus-induced cytopathic effect after 5 days in presence of 50 % of human serum by MTT assay. It counts as functional, organism-based. As to conditions: Human immunodeficiency virus 1, pNL4-3, MT4, 120 h. In a few lines: as §1

Data set [5] deals with Human immunodeficiency virus 1. Nature of the data set: Ratio of EC50 for wild-type HIV1 pNL4-3 infected in human MT4 in presence of 50% of human serum to EC50 for wild-type HIV-1 pNL4-3 infected in human MT4 in absence of human serum. It counts as functional. The essentials: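 Serum binding effect calculated as the pNL4-3 EC50 in 50% human serum divided by the EC50 in 0% serum, using MT-4 cytopathic-effect MTT assays run for 5 days at 37 °C.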

Data set [6] in a line: Ratio of EC50 for inhibition of protease L10F/V32I/M46I/I47V/Q58E/I84V mutant in HIV1 A17 infected in human MT4 cells to EC50 for wild-type HIV-1 pNL4-3 infected in human MT4 cells. It counts as functional, Human immunodeficiency virus 1. In a few lines:
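Ratio of EC50 values from MT-4 cytopathic-effect MTT assays (5 days, 37 °C, triplicate, median-effect fit). Numerator is LPV-resistant strain A1711, denominator is wild-type HIV-1 pNL4-3.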

Data set [7] in a line: Cytotoxicity against human MT4 cells after 5 days by MTT assay. It counts as cell-based. The conditions noted are these: read-out: TD50. In a few lines: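 Uninfected MT-4 cells given compound at several concentrations in 1% DMSO solution with 10% FBS. Incubated 5 days at 37 °C in CO2, in triplicate. Viability read by MTT optical density, with TD50 taken as the cytotoxic measure.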
(Tetrazolium dyes change colour on reduction, which living cells bring about.)

Data set [8] is described as follows: Ratio of EC50 for DRV-resistant protease V32I/L33F/I54M/V82I mutant in HIV1 transfected in 293T cells to EC50 for wild-type HIV-1 pNL4-3 infected in CMVdeltaR8.91 transfected 293T cells. It counts as functional, Human immunodeficiency virus 1. The essentials:
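Ratio of IC50 values from the 293T luciferase reporter lentiviral vector assay. Numerator is vector carrying DRV-resistant protease (V32I/L33F/I54M/I84V or V32I/L33F/I54M/V82I), denominator is wild-type pNL4-3-based vector.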

Data set [9] can be described thus: Ratio of EC50 for DRV-resistant protease V32I/L33F/I54M/I84V mutant in HIV1 transfected in 293T cells to EC50 for wild-type HIV-1 pNL4-3 infected in CMVdeltaR8.91 transfected 293T cells. It counts as functional, Human immunodeficiency virus 1.
Data set [10] has as its system Human immunodeficiency virus 1. Nature of the data set: Antiviral activity against wild-type HIV1 3B infected in human MT4 cells assessed as inhibition of virus-induced cytopathic effect after 5 days in absence of human serum by MTT assay. As to conditions: Human immunodeficiency virus 1, 3B, MT4, 120 h. It counts as functional, organism-based. (In general: Damage to the host cells serves as the signal in cytopathic effect assays.)

In data set [11] the test system is Human immunodeficiency virus 1. Nature of the data set: Antiviral activity against wild-type HIV1 3B infected in human MT4 cells assessed as inhibition of virus-induced cytopathic effect after 5 days in presence of 50 % of human serum by MTT assay. It counts as functional, organism-based. The conditions noted are these: Human immunodeficiency virus 1, 3B, MT4, 120 h.

Data set [12] deals with Human immunodeficiency virus 1. Put plainly: Ratio of EC50 for wild-type HIV1 3B infected in human MT4 in presence of 50% of huma serum to EC50 for wild-type HIV-1 3B infected in human MT4 in absence of human serum. It counts as functional.
Data set [13] relates to Human immunodeficiency virus 1. Nature of the data set: Ratio of EC50 for wild-type HIV1 3B infected in human MT4 in presence of 50% of huma serum to EC50 for wild-type HIV-1 pNL4-3 infected in human MT4 in absence of human serum. It counts as functional. The essentials:
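Serum binding effect: EC50 measured with 50% human serum divided by EC50 measured without serum. Each EC50 came from protection of MT-4 cells from HIV-induced cytopathic effect. Infected cells were exposed to several compound concentrations in 1% DMSO with 10% FBS for 5 days at 37 °C in triplicate, read by MTT optical density, and fitted to a median-effect equation.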

In the case of `COc1cccc2cc(C(=O)N[C@H](C(=O)N[C@@H](Cc3ccccc3)[C@H](O)C(=O)N3CSC(C)(C)[C@H]3C(=O)NCc3c(C)cccc3C)[C@H]3CCOC3)oc12`, the 50% effective concentration (EC50) (commonly the concentration that produces a half-maximal response) is 1.71 nM in data set [1], < 3 nM in data set [3] and 80 nM in [4]. The inhibition (usually the drop in the measured response relative to a control, in per cent) in data set [2] is 97%. The “Ratio EC50” value in [5] was >27; in data set [6], >8; in data set [8], 0.2; in data set [9], 0.7. The CC50 at 120 h in data set [7] was 11000 nM.
Regarding `CSC[C@H](NC(=O)COc1cccc2cnccc12)C(=O)N[C@@H](Cc1ccccc1)[C@H](O)C(=O)N1CSC[C@H]1C(=O)NC(C)(C)C`, the inhibition in data set [2] came to 14%. Besides, the concentration for a half-maximal effect (EC50) worked out at 176 nM in data set [10] and 2880 nM in data set [11]. Moreover, in data set [12], the “Ratio EC50” value is 16.
With `Cc1ccccc1CNC(=O)[C@H]1N(C(=O)[C@@H](O)[C@H](Cc2ccccc2)NC(=O)c2cccc(O)c2C)CSC1(C)C`, in [2], the inhibition was 48%. For the same compound, the results for the EC50 in [3] and in [11] were 60 nM and 114 nM, respectively. Further, the “Ratio EC50” value was 2 in data set [13] and 46 in [6]. In data set [7], the CC50 at 120 h is 23000 nM.
